Data published in ChEMBL document CHEMBL1134863, “Antifungal activity of bifunctional sphingolipids. Intramolecular synergism within long-chain alpha,omega-bis-aminoalcohols” (2002).
Several values for one entry are separate records, joined by “and”; a condition that tells them apart may be missing. Equal values may be shown once. Activity calls are given as the source filed them. The rule behind the calls is not given here.

Tests used:
Nakaseomyces glabratus [1] = experiment: Antifungal minimum inhibitory concentration of compound against Candida glabrata; Inactive; assay type: functional, organism-based
In short: (§1)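 Microbroth dilution assay, modified from a published method, against C. glabrata (fluconazole-resistant strain). MIC values come from duplicate experiments.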

Nakaseomyces glabratus [2] = experiment: Minimum inhibitory concentration against Candida glabrata; assay type: functional; in short: as §1
Nakaseomyces glabratus [3] = experiment: Fungicidal versus fungistatic activity of bifunctional sphingolipids against Candida glabrata at a concentration of 10 ug/mL before dilution replating; no growth in media; assay type: functional, organism-based
Nakaseomyces glabratus [4] = experiment: Fungicidal versus fungistatic activity of bifunctional sphingolipids against Candida glabrata at a concentration of 12 ug/mL before dilution replating; no growth in media; assay type: functional, organism-based
Nakaseomyces glabratus [5] = experiment: Fungicidal versus fungistatic activity of bifunctional sphingolipids against Candida glabrata at a concentration of 0.3 ug/mL before dilution replating; growth in media; assay type: functional, organism-based
Nakaseomyces glabratus [6] = experiment: Fungicidal versus fungistatic activity of bifunctional sphingolipids against Candida glabrata at a concentration of 6 ug/mL before dilution replating; no growth in media; assay type: functional, organism-based
Nakaseomyces glabratus [7] = experiment: Fungicidal versus fungistatic activity of bifunctional sphingolipids against Candida glabrata at a concentration of 1 ug/mL before dilution replating; no fungistatic growth on plate; assay type: functional, organism-based
Nakaseomyces glabratus [8] = experiment: Fungicidal versus fungistatic activity of bifunctional sphingolipids against Candida glabrata at a concentration of 3 ug/mL before dilution replating; no fungistatic growth on plate; assay type: functional, organism-based
Nakaseomyces glabratus [9] = experiment: Fungicidal versus fungistatic activity of bifunctional sphingolipids against Candida glabrata at a concentration of 5 ug/mL before dilution replating; no growth in media; assay type: functional, organism-based
Nakaseomyces glabratus [10] = experiment: Fungistatic activity of bifunctional sphingolipids against Candida glabrata at a concentration of 12 ug/mL before dilution replating; growth in media; assay type: functional, organism-based
Nakaseomyces glabratus [11] = experiment: Fungistatic activity of bifunctional sphingolipids against Candida glabrata at a concentration of 0.3 ug/mL before dilution replating; growth in media; assay type: functional, organism-based
Nakaseomyces glabratus [12] = experiment: Fungistatic activity of bifunctional sphingolipids against Candida glabrata at a concentration of 10 ug/mL before dilution replating; growth in media; assay type: functional, organism-based
Nakaseomyces glabratus [13] = experiment: Fungistatic activity of bifunctional sphingolipids against Candida glabrata at a concentration of 1 ug/mL before dilution replating; growth in media; assay type: functional, organism-based
Nakaseomyces glabratus [14] = experiment: Fungistatic activity of bifunctional sphingolipids against Candida glabrata at a concentration of 3 ug/mL before dilution replating; growth in media; assay type: functional, organism-based
Nakaseomyces glabratus [15] = experiment: Fungistatic activity of bifunctional sphingolipids against Candida glabrata at a concentration of 5 ug/mL before dilution replating; growth in media; assay type: functional, organism-based
Nakaseomyces glabratus [16] = experiment: Fungistatic activity of bifunctional sphingolipids against Candida glabrata at a concentration of 30 ug/mL before dilution replating; no growth in media; assay type: functional, organism-based
Nakaseomyces glabratus [17] = experiment: Fungistatic activity of bifunctional sphingolipids against Candida glabrata at a concentration of 6 ug/mL before dilution replating; growth in media; assay type: functional, organism-based
Nakaseomyces glabratus [18] = experiment: Fungicidal versus fungistatic activity of bifunctional sphingolipids against Candida glabrata at a concentration of 3 ug/mL before dilution replating; growth in media; assay type: functional, organism-based
Nakaseomyces glabratus [19] = experiment: Fungicidal versus fungistatic activity of bifunctional sphingolipids against Candida glabrata at a concentration of 1 ug/mL before dilution replating; growth in media; assay type: functional, organism-based
Nakaseomyces glabratus [20] = experiment: Fungicidal versus fungistatic activity of bifunctional sphingolipids against Candida glabrata at a concentration of 5 ug/mL before dilution replating; growth in media; assay type: functional, organism-based
Nakaseomyces glabratus [21] = experiment: Fungicidal versus fungistatic activity of bifunctional sphingolipids against Candida glabrata at a concentration of 10 ug/mL before dilution replating; no fungicidal growth on plate; assay type: functional, organism-based
Nakaseomyces glabratus [22] = experiment: Fungicidal versus fungistatic activity of bifunctional sphingolipids against Candida glabrata at a concentration of 6 ug/mL before dilution replating; no fungistatic growth on plate; assay type: functional, organism-based
Nakaseomyces glabratus [23] = experiment: Fungicidal versus fungistatic activity of bifunctional sphingolipids against Candida glabrata at a concentration of 12 ug/mL before dilution replating no fungistatic growth on plate; assay type: functional, organism-based
Nakaseomyces glabratus [24] = experiment: Fungicidal versus fungistatic activity of bifunctional sphingolipids against Candida glabrata at a concentration of 10 ug/mL before dilution replating; no fungistatic growth on plate; assay type: functional, organism-based
Nakaseomyces glabratus [25] = experiment: Fungicidal versus fungistatic activity of bifunctional sphingolipids against Candida glabrata at a concentration of 6 ug/mL before dilution replating; growth in media; assay type: functional, organism-based
Nakaseomyces glabratus [26] = experiment: Fungicidal versus fungistatic activity of bifunctional sphingolipids against Candida glabrata at a concentration of 5 ug/mL before dilution replating; no fungistatic growth on plate; assay type: functional, organism-based
Nakaseomyces glabratus [27] = experiment: Fungicidal versus fungistatic activity of bifunctional sphingolipids against Candida glabrata at a concentration of 3 ug/mL before dilution replating; no growth in media; assay type: functional, organism-based
Nakaseomyces glabratus [28] = experiment: Fungicidal versus fungistatic activity of bifunctional sphingolipids against Candida glabrata at a concentration of 1 ug/mL before dilution replating; no (fungicidal, no growth on plate) growth in media; assay type: functional, organism-based
Nakaseomyces glabratus [29] = experiment: Fungicidal versus fungistatic activity of bifunctional sphingolipids against Candida glabrata at a concentration of 0.3 ug/mL before dilution replating; (fungicidal, no growth on plate) no growth in media; assay type: functional, organism-based
[30] = Nakaseomyces glabratus, read-out: MIC

## C[N+](C)(C)CCCCCCCCCCCC[N+](C)(C)C.[Cl-].[Cl-]
Nakaseomyces glabratus [1]
  MIC: inactive
Nakaseomyces glabratus [2]; [30]
  MIC: > 100 µg/mL

## Hexadecyl-trimethyl-ammonium bromide
Nakaseomyces glabratus [2]
  MIC: 5 µg/mL and 14 µM

## OC(Cn1cncn1)(Cn1cncn1)c1ccc(F)cc1F [FLUCONAZOLE]
Nakaseomyces glabratus [3]
  Activity: growth in media
Nakaseomyces glabratus [4]
  Activity: growth in media
Nakaseomyces glabratus [2]
  MIC: >=100 ug ml-1
Nakaseomyces glabratus [2]; [30]
  MIC: > 64 µg/mL
Nakaseomyces glabratus [5]
  Activity: growth in media
Nakaseomyces glabratus [6]
  Activity: growth in media
Nakaseomyces glabratus [7]
  Activity: growth in media
Nakaseomyces glabratus [8]
  Activity: growth in media
Nakaseomyces glabratus [9]
  Activity: growth in media

## CCC[C@@H](O)[C@H](C)N
Nakaseomyces glabratus [1]
  MIC: inactive
Nakaseomyces glabratus [2]; [30]
  MIC: > 100 µg/mL

## CCCCCCCCCCCCC/C=C/[C@@H](O)[C@@H](N)CO [SPHINGOSINE]
Nakaseomyces glabratus [10]
  Activity: inactive
Nakaseomyces glabratus [11]
  Activity: inactive
Nakaseomyces glabratus [12]
  Activity: inactive
Nakaseomyces glabratus [13]
  Activity: inactive
Nakaseomyces glabratus [2]; [30]
  MIC: 30 µg/mL and 100 µM
Nakaseomyces glabratus [14]
  Activity: inactive
Nakaseomyces glabratus [15]
  Activity: inactive
Nakaseomyces glabratus [16]
  NA: Partially active
Nakaseomyces glabratus [17]
  Activity: inactive

## CCC[C@@H](O)[C@@H](N)CO
Nakaseomyces glabratus [1]
  MIC: inactive
Nakaseomyces glabratus [2]; [30]
  MIC: > 100 µg/mL

## NCCCCCCN
Nakaseomyces glabratus [1]
  MIC: inactive
Nakaseomyces glabratus [2]; [30]
  MIC: > 100 µg/mL

## C[C@@H](N)[C@H](O)CCCCCCCCCCCCCCC(=O)CCCCCCC[C@@H](OC[C@H]1O[C@@H](O)[C@H](O)[C@@H](O)[C@@H]1O)[C@@H](N)CO
Nakaseomyces glabratus [18]
  Activity: growth in media
Nakaseomyces glabratus [19]
  Activity: growth in media
Nakaseomyces glabratus [20]
  Activity: growth in media
Nakaseomyces glabratus [2]; [30]
  MIC: 10 µg/mL and 15 µM
Nakaseomyces glabratus [5]
  Activity: growth in media
Nakaseomyces glabratus [21]
  Activity: growth in media
Nakaseomyces glabratus [22]
  Activity: growth in media

## C[C@H](NC(=O)c1ccccc1)[C@@H](CCCCCCCCCCCCCCCCCCCC[C@@H](OC(=O)c1ccccc1)[C@H](C)NC(=O)c1ccccc1)OC(=O)c1ccccc1
Nakaseomyces glabratus [1]
  MIC: inactive
Nakaseomyces glabratus [2]; [30]
  MIC: > 100 µg/mL

## C[C@H](N)[C@H](O)CCCCCCCCCCCCCCCCCCCC[C@@H](O)[C@H](C)N
Nakaseomyces glabratus [23]
  Activity: growth in media
Nakaseomyces glabratus [18]
  Activity: growth in media
Nakaseomyces glabratus [19]
  Activity: growth in media
Nakaseomyces glabratus [20]
  Activity: growth in media
Nakaseomyces glabratus [24]
  Activity: growth in media
Nakaseomyces glabratus [2]; [30]
  MIC: 10 µg/mL and 24 µM
Nakaseomyces glabratus [5]
  Activity: growth in media
Nakaseomyces glabratus [25]
  Activity: growth in media

## NCCCCCCCCCCCCN
Nakaseomyces glabratus [2]; [30]
  MIC: > 100 µg/mL

## C[C@@H](N)[C@H](O)CCCCCCCCCCCCCCC(=O)CCCCCCC[C@@H](O)[C@@H](N)CO
Nakaseomyces glabratus [18]
  Activity: growth in media
Nakaseomyces glabratus [19]
  Activity: growth in media
Nakaseomyces glabratus [4]
  Activity: growth in media
Nakaseomyces glabratus [2]; [30]
  MIC: 3 µg/mL and 6.2 µM
Nakaseomyces glabratus [5]
  Activity: growth in media
Nakaseomyces glabratus [26]
  Activity: growth in media
Nakaseomyces glabratus [21]
  Activity: growth in media
Nakaseomyces glabratus [22]
  Activity: growth in media

## CCC[C@@H](OC(=O)c1ccccc1)[C@H](COC(=O)c1ccccc1)NC(=O)c1ccccc1
Nakaseomyces glabratus [1]
  MIC: inactive
Nakaseomyces glabratus [2]; [30]
  MIC: > 100 µg/mL

## C[C@@H]1[C@H](O)[C@@H](C)/C=C/C=C/C=C/C=C/C=C/C=C/C=C/[C@H](O[C@@H]2O[C@H](C)[C@@H](O)[C@H](N)[C@@H]2O)C[C@@H]2O[C@](O)(C[C@@H](O)C[C@@H](O)[C@H](O)CC[C@@H](O)C[C@@H](O)CC(=O)O[C@H]1C)C[C@H](O)[C@H]2C(=O)O
Nakaseomyces glabratus [27]
  Activity: no growth in media
Nakaseomyces glabratus [3]
  Activity: no growth in media
Nakaseomyces glabratus [4]
  Activity: no growth in media
Nakaseomyces glabratus [6]
  Activity: no growth in media
Nakaseomyces glabratus [28]
  Activity: no growth in media
Nakaseomyces glabratus [29]
  Activity: no growth in media
Nakaseomyces glabratus [9]
  Activity: no growth in media
